Source: ChEMBL document CHEMBL1147854, “Synthesis and biological properties of 4-(3H)-quinazolone derivatives” (2007)
Active and inactive are the calls of the source. No cut-off for these calls is given here.

Legend:
Aspergillus flavus [1] = assay: Antifungal activity against Aspergillus flavus at 10 ug/ml by agar plate method; format: functional
How it was run: (§1)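 1 ml of test compound in DMSO (diluted to required level, filtered if turbid) mixed into 20–25 ml molten potato dextrose agar. After setting, plates were inoculated with fungal isolate and kept at 27 °C for seven days. Percent inhibition of fungal zone then recorded. Amphotericin control (7.5 mg/ml).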

Aspergillus flavus [2] = assay: Antifungal activity against Aspergillus flavus at 20 ug/ml by agar plate method; format: functional; how it was run: as §1
Aspergillus flavus [3] = assay: Antifungal activity against Aspergillus flavus at 50 ug/ml by agar plate method; format: functional; how it was run: as §1
Aspergillus flavus [4] = assay: Antifungal activity against Aspergillus flavus at 100 ug/ml by agar plate method; format: functional; how it was run: as §1
Aspergillus niger [5] = assay: Antifungal activity against Aspergillus niger at 10 ug/ml by agar plate method; format: functional; how it was run: as §1
Aspergillus niger [6] = assay: Antifungal activity against Aspergillus niger at 20 ug/ml by agar plate method; format: functional; how it was run: as §1
Aspergillus niger [7] = assay: Antifungal activity against Aspergillus niger at 50 ug/ml by agar plate method; format: functional; how it was run: as §1
Aspergillus niger [8] = assay: Antifungal activity against Aspergillus niger at 100 ug/ml by agar plate method; format: functional; how it was run: as §1
Pseudomonas aeruginosa = assay: Antibacterial activity against Pseudomonas aeruginosa at 10 ug/ml after 24 hrs by disk diffusion method; format: functional; settings: read-out: IZ
How it was run: (§2)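 Disk diffusion on filter-paper discs impregnated with DMSO solutions of test compound; filtered if turbid. Inhibition zones around dried discs measured after 24 h. Triplicate samples. Tetracycline control (20 mg/ml).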

Staphylococcus aureus = assay: Antibacterial activity against Staphylococcus aureus at 10 ug/ml after 24 hrs by disk diffusion method; format: functional; settings: read-out: IZ; how it was run: as §2
Klebsiella pneumoniae = assay: Antibacterial activity against Klebsiella pneumoniae at 10 ug/ml after 24 hrs by disk diffusion method; format: functional; settings: read-out: IZ; how it was run: as §2
MCF7 = assay: Cytotoxicity against human MCF7 cells by MTT assay; format: functional, cell-based
How it was run: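 MCF-7 cells were kept at 37 °C, 5% CO2 in MEM with 10% FBS, then moved for four days to phenol red-free DMEM with 10% charcoal-stripped serum before testing. Cells were seeded at 1 × 10^4/well and exposed to compounds for 24, 48 and 72 h. MTT was added for 5 h at 37 °C, followed by DMSO solubilisation. Doxorubicin standard.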

| SMILES | inhibition at 10 µg/mL (Aspergillus flavus [1]) [%] | inhibition at 20 µg/mL (Aspergillus flavus [2]) [%] | inhibition at 50 µg/mL (Aspergillus flavus [3]) [%] | inhibition at 100 µg/mL (Aspergillus flavus [4]) [%] | inhibition at 10 µg/mL (Aspergillus niger [5]) [%] | inhibition at 20 µg/mL (Aspergillus niger [6]) [%] | inhibition at 50 µg/mL (Aspergillus niger [7]) [%] | inhibition at 100 µg/mL (Aspergillus niger [8]) [%] | zone of inhibition at 10 µg/mL (Pseudomonas aeruginosa) [mm] | zone of inhibition at 10 µg/mL (Staphylococcus aureus) [mm] | zone of inhibition at 10 µg/mL (Klebsiella pneumoniae) [mm] | Activity (MCF7) |
| --- | --- | --- | --- | --- | --- | --- | --- | --- | --- | --- | --- | --- |
| O=c1c2ccccc2nc(-c2ccccc2)n1Nc1nc(-c2ccccc2)nc2ccccc12 | 76.7 | 83.3 | 93.3 | 96.7 | 30 | 40 | 60 | 75 | 10 | 6 | > 14 | inactive |
| O=c1c2ccccc2nc(/C=C\c2ccccc2)n1Nc1nc(-c2ccccc2)nc2ccccc12 | 53.3 | 80 | 86.7 | 96.7 | 60 | 70 | 90 | 95 | 10 | > 14 | 6 | Active |
| O=C(NCc1nc2ccccc2c(=O)n1Nc1nc(-c2ccccc2)nc2ccccc12)c1ccccc1 | 60 | 66.6 | 76.7 | 86.7 | 50 | 60 | 75 | 90 | 10 | 10 | 10 | Active |
| O=C1c2ccccc2C(=O)N1Cc1nc2ccccc2c(=O)n1Nc1nc(-c2ccccc2)nc2ccccc12 | 83.3 | 86.7 | 86.7 | 96.7 | 25 | 70 | 75 | 85 | > 14 | 6 | > 14 | inactive |
